The values below come from ChEMBL document CHEMBL1125085, “Synthesis and anticonvulsant activity of some new 2-substituted 3-aryl-4(3H)-quinazolinones” (J Med Chem, 1990).

Data set [1] has as its system Mus musculus. In words: (§1) Subcutaneous metrazole (scMet) test was conducted and median effective dose was determined at the time of peak anticonvulsant and sedative effect. Format: organism-based. The settings on record: in vivo. A digest of the protocol: (§2)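 Pentylenetetrazol (85 mg/kg in mice, 70 mg/kg in rats) was given subcutaneously in the posterior midline as a 0.5% solution. Compounds were in 30% PEG 400, dosed ip in male Carworth Farms no. 1 mice, or orally in mice and Sprague-Dawley rats. ED50 was read at time of peak effect, using groups of 8–16 animals and ≥3 doses giving 10–90% protection. Probit analysis gave 95% confidence intervals.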

The test system of data set [2] is Mus musculus. In words: (§3) Subcutaneous metrazole (scMet) test was conducted after Injecting intraperitoneally at the time of peak anticonvulsant in phase II test. Format: ADME, organism-based. Conditions: ip. A digest of the protocol:
(§4)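 Phase II testing in male Carworth Farms no. 1 mice, ip dosing in 30% PEG 400 (0.01 mL/g). Groups of 8–16 mice received a range of doses, giving at least three points in 10–90% protection. ED50 with 95% confidence interval was fitted by probit analysis at the time of peak effect. scMet used pentylenetetrazol 85 mg/kg sc.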

The test system of data set [3] is Mus musculus. In words: (§5) MES test was performed after Injecting intraperitoneally at the time of peak anticonvulsant effect in phase II test. Format: ADME, organism-based. Conditions: ip. A digest of the protocol: as §4
The species named for data set [4] is Mus musculus. In words: Anticonvulsant activity was determined by injecting perorally in mice.(scMet) test was conducted. The class given is functional. A digest of the protocol:
(§6)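 Oral dosing in mice, test solutions in 30% polyethylene glycol 400, 0.01 mL/g body weight. Groups of 8–16 mice received a range of doses until at least three points fell within 10–90% seizure protection.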

For data set [5], the species on record is Mus musculus. In words: Anticonvulsant activity was determined by injecting perorally in mice. MES test was performed. Format: functional. A digest of the protocol:
as §6

In data set [6] the test system is Mus musculus. In words: Dose Injected intraperitoneally that causes loss of righting reflex in mice was reported as hypnotic dose (HD). The class given is functional. A digest of the protocol: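 Mice dosed ip after a toxicity profile at TD50, 2× and 4× TD50, observed from 10 min to 24 h. HD50 is the dose causing loss of righting reflex in 50% of mice, with groups of eight mice scored at several times up to 24 h.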

A short description of data set [7]: Dose Injected intraperitoneally that causes death 50% of the mice within 24 hr was reported as lethal dose 50 (LD50). The class given is organism-based. The settings on record: mouse, in vivo, ip.
For data set [8], the species on record is Mus musculus. In words: Anticonvulsant activity was determined by injecting perorally in mice. Time taken to reach peak toxicity was reported. The class given is functional. A digest of the protocol:
(§7)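 Time of peak effect, in hours, was found separately for anticonvulsant activity and for neurotoxicity. ED50 and TD50 were then determined at those times.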

The species named for data set [9] is Mus musculus. In words: Anticonvulsant activity was determined by injecting perorally in mice. Time taken to reach peak activity was reported. The class given is functional. A digest of the protocol:
as §7

Data set [10] in a line: (§8) Median toxic dose was measured at time of peak neurologic deficit. Format: organism-based. The settings on record: mouse, in vivo. A digest of the protocol: (§9)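 Mice dosed ip in 30% PEG 400. Minimal neurotoxicity was scored by rotorod at the time of peak neurologic deficit. Groups of 8–16 mice were used, with at least three points in the 10–90% range, and TD50 with 95% confidence interval was derived by probit analysis.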

For data set [11], the species on record is Rattus norvegicus. In words: Anticonvulsant activity was determined by injecting perorally in rats. (scMet) test was conducted. The class given is functional.
The species named for data set [12] is Rattus norvegicus. In words: Anticonvulsant activity was determined by injecting perorally in rats. MES test was performed. Format: functional.
The species entered for data set [13] is Rattus norvegicus. In words: Anticonvulsant activity was determined by injecting perorally in rats. Time taken to reach peak toxicity was reported. Format: organism-based. Conditions: in vivo, po. A digest of the protocol: as §7
For data set [14], the species on record is Rattus norvegicus. In words: Anticonvulsant activity was determined by injecting perorally in rats. Time taken to reach peak activity was reported. The class given is functional. A digest of the protocol: as §7
Data set [15] is described as follows: Neurotoxicity was determined by injecting perorally in rats. Conditions: rat, in vivo, po. Format: toxicity, organism-based. A digest of the protocol: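 Rats dosed orally in 30% PEG 400. Neurotoxicity was assessed by positional sense and gait-and-stance tests at the time of peak deficit. TD50 with 95% confidence interval was derived by probit analysis from at least three dose points in the 10–90% range.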

A short description of data set [16]: Protective index is the ratio of TD50 and ED50 values obtained in the maximal electroshock seizure (MES) test. Format: functional. A digest of the protocol:
(§10)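 Protective index = TD50/ED50. Both values are medians from groups of 8–16 animals per dose, with at least three points in the 10–90% effect range, fitted by probit analysis. Each was taken at its own time of peak effect: seizure protection for ED50, neurologic deficit for TD50.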

The nature of data set [17]: (§11) Time taken to reach peak activity was reported. The class given is functional.
Data set [18] can be described thus: (§12) Time taken to reach peak toxicity was reported.
Data set [19] relates to Mus musculus. In words: Rotarod test was used to evaluate neurotoxicity in mice. Values are reported after 0.5 h, at 300 mg/kg; no activity or toxicity up to 300 mg/kg. Format: organism-based. The settings on record: in vivo. In general terms: The rotarod test checks motor coordination on a turning rod.
Data set [20] deals with Mus musculus. In words: Anticonvulsant activity was determined in Subcutaneous metrazole (scMet) test 0.5 h after administration of 300 mg/kg in (mice/rat); no activity or toxicity up to 300 mg/kg. The class given is functional, organism-based.
The test system of data set [21] is Mus musculus. In words: Anticonvulsant activity was determined in maximal electroshock seizure test 0.5 h after administration of 300 mg/kg in (mice/rat); no activity or toxicity up to 300 mg/kg. Format: functional, organism-based. A general note: The maximal electroshock test induces tonic seizures with an electrical stimulus.
Data set [22] concerns Mus musculus. In words: Subcutaneous metrazole (scMet) test was done, 4.0 hr after administration; no activity or toxicity up to 300 mg/kg. Format: functional, organism-based. The arrangement: dose 300 mg/kg.
For data set [23], the system named is Mus musculus. In words: Anticonvulsant activity was determined in maximal electroshock seizure test 4.0 h after administration of 300 mg/kg in (mice/rat); no activity or toxicity up to 300 mg/kg. Format: functional, organism-based.
Data set [24] concerns Mus musculus. The description is as §3. Format: functional. A digest of the protocol:
as §4

Data set [25] is filed under the species Mus musculus. Described as §11. The class given is functional.
Data set [26] is filed under the species Mus musculus. The description is as §12. The class given is organism-based. The settings on record: in vivo.
Data set [27] in a line: Protective index is the ratio of TD50 and ED50 values obtained in the subcutaneous metrazole (scMet) test. Format: functional. A digest of the protocol:
as §10

Data set [28] in a line: Median toxic dose was measured at time of peak neurologic deficit. The class given is […]. A digest of the protocol:
as §9

Data set [29] deals with Mus musculus. In words: Subcutaneous metrazole (scMet) test was conducted and median effective dose was determined at the time of peak anticonvulsant and sedative effect. The class given is […], organism-based. The settings on record: in vivo. A digest of the protocol: as §2
Data set [30] concerns Mus musculus. The data set is described as §1. Format: functional. The settings on record: sc. A digest of the protocol:
as §2

Data set [31] deals with Mus musculus. The data set is described as §5. Format: functional. The settings on record: ip. A digest of the protocol:
as §4

The species named for data set [32] is Mus musculus. The data set is described as §8. The class given is functional. A digest of the protocol: as §9

Where “and” joins values, the source holds several entries; their conditions need not be identical. Identical values can stand only once.

With `CCC1(C)CC(=O)NC1=O` (stereo not drawn) [ETHOSUXIMIDE], the ED50 (as a rule, the dose at which the effect has come halfway, by size or by number of responders) with Mus musculus [1] worked out at 130.4 mg/kg.

Take `O=C(Cc1nc2ccccc2c(=O)n1-c1ccccc1Cl)c1ccncc1`: the ED50 turned out to be 14.5 mg/kg in the data set on Mus musculus [2]; 196 mg/kg in the data set on Mus musculus [3]; 2.53 mg/kg in the data set filed under Mus musculus [4]; 14.1 mg/kg in the data set listed under Mus musculus [5]; 3.09 mg/kg in the data set filed under Rattus norvegicus [11]; 1.44 mg/kg in the data set listed under Rattus norvegicus [12]. In the data set with Mus musculus [6], this molecule registered an HD50 of 1181 mg/kg. Moreover, the LD50 – broadly, the dose at which mortality reaches 50% – at 24 h in data set [7] was above 3000 mg/kg. In addition, the TPE in the data set listed under Mus musculus [8] was determined as 0.5; in the data set filed under Mus musculus [9], 1; in the data set listed under Rattus norvegicus [13] it was 4 h; in the data set listed under Rattus norvegicus [14], 4 h; in data set [17], 2.5 h; in data set [18], 2.5 h. For the same molecule, the values for the TD50 in data set [10] and in data set [15] were 262 mg/kg and 2.91 mg/kg, respectively. Besides, the PI in [16] is 1.3 (2×) and 2.

Turning to `Cc1ccc(-n2c(CC(=O)c3cccnc3)nc3ccccc3c2=O)cc1`, the Activity result in the data set on Mus musculus [19], in the data set on Mus musculus [20], in the data set on Mus musculus [21], in the data set on Mus musculus [22] and in the data set on Mus musculus [23] was “No activity or toxicity up to 300 mg/kg” throughout.

Regarding `COc1ccccc1-n1c(CC(=O)c2ccncc2)nc2ccccc2c1=O`, in the data set with Mus musculus [24], the 50% effect level (ED50) was put at a dose of 42 mg/kg. Further, the TPE in the data set filed under Mus musculus [25] was 2 h; in the data set listed under Mus musculus [26], 0.5 h. Moreover, in [10], the TD50 (commonly the 50% point of the dose-response relation for the toxic effect studied) is 370 mg/kg. For the same molecule, the PI in data set [27] came out at 8.8.

For `Cc1ccccc1-n1c(C)nc2ccccc2c1=O` [METHAQUALONE], in data set [28], the TD50 stood at 55 mg/kg. The same molecule yielded an ED50 with Mus musculus [29] of 33.5 mg/kg.

In the data set with Mus musculus [30], `CCC1(c2ccccc2)C(=O)NC(=O)NC1=O` [PHENOBARBITAL] had an ED50 of 13.2 mg/kg.

For `O=C(Cc1nc2ccccc2c(=O)n1-c1ccccc1F)c1ccncc1`, the ED50 with Mus musculus [24] turned out to be 50 mg/kg; in the data set on Mus musculus [31] it was 196 mg/kg. In addition, the TPE in the data set filed under Mus musculus [25] came out at 2 h; in the data set filed under Mus musculus [26] it was 1 h. The same molecule displayed a TD50 in the data set filed under Mus musculus [32] of 832 mg/kg. The PI in [16] came out at 4.2; in data set [27], 16.6.
